Data set [1] relates to Human immunodeficiency virus 1. Briefly: Antiviral activity against Human immunodeficiency virus 1 infected in human C8166 cells assessed as inhibition of virus-induced cytopathic effect. To be noted: Human immunodeficiency virus 1, C8166. It counts as functional, organism-based. The method, boiled down: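 HIV-1 cytopathic-effect inhibition assay in C8166 cells, with EC50 derived. Zidovudine (AZT) run as the positive-control drug.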
(In general: Protection from cytopathic effect is a common read-out in antiviral testing.)

Data set [2] is described as follows: Cytotoxicity against human C8166 cells by MTT assay. It counts as cell-based. The method, boiled down: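 C8166 cell viability read by MTT method, with CC50 derived.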
Background: Formazan colour is commonly taken as a measure of viable cells.

Data set [3] in a line: Therapeutic index, ratio of CC50 for C8166 cells to EC50 for Human immunodeficiency virus 1. It counts as cell-based. Conditions: read-out: Ratio CC50/EC50.

Consider `CC(=O)OCC1=C[C@H]2[C@@H]3C(C)(C)[C@]3(OC(C)=O)C[C@@H](C)[C@]2(O)[C@@H]2C=C(C)C(=O)[C@@]2(O)C1`, for which the half-maximal effective concentration (EC50) – broadly, the concentration at which the effect is half-maximal – in data set [1] was determined as 0.3 nM. In data set [2], the CC50 (as a rule, the concentration giving 50% cytotoxicity) stood at 110 nM. In addition, the selectivity ratio in data set [3] is over 367.
For `CC(=O)O[C@@]12C[C@@H](C)[C@@]3(O)[C@@H](C=C(CO[C@@H]4O[C@H](CO)[C@@H](O)[C@H](O)[C@H]4O)C[C@]4(O)C(=O)C(C)=C[C@@H]34)[C@@H]1C2(C)C` [FISCHEROSIDES A], in that order: 170 nM, over 360 nM and over 2.12.
For `CC(=O)O[C@@]12C[C@@H](C)[C@@]3(O)[C@@H](C=C(CO[C@@H]4O[C@H](COC(=O)c5cc(O)c(O)c(O)c5)[C@@H](O)[C@H](O)[C@H]4O)C[C@]4(O)C(=O)C(C)=C[C@@H]34)[C@@H]1C2(C)C` [FISCHEROSIDES B], in that order: 70 nM, over 280 nM and over 4.
On to `CC(=O)O[C@@]12[C@H](O)[C@@H](C)[C@@]3(O)[C@@H](C=C(CO[C@@H]4O[C@H](CO)[C@@H](O)[C@H](O)[C@H]4O)C[C@]4(O)C(=O)C(C)=C[C@@H]34)[C@@H]1C2(C)C` [FISCHEROSIDES C], for which, in data set [1], the concentration for a half-maximal effect (EC50) worked out at 20 nM. In data set [2], this molecule returned a 50% cytotoxic concentration (CC50) of over 350 nM. Further, the selectivity ratio in data set [3] was over 17.5.
For `CC(=O)O[C@@]12C[C@@H](C)[C@@]3(O)[C@@H](C=C(CO)C[C@]4(O)C(=O)C(C)=C[C@@H]34)[C@@H]1C2(C)C` [PROSTRATIN], in that order: 0.06 nM, over 510 nM and over 8500.
With `Cc1cn([C@H]2C[C@H](N=[N+]=[N-])[C@@H](CO)O2)c(=O)[nH]c1=O` [ZIDOVUDINE], half-maximal cytotoxicity in data set [2] (CC50) was put at 4070 nM. In addition, the selectivity ratio in data set [3] came to 1.02e+06.

Values taken from ChEMBL document CHEMBL1811869, “Tigliane-type diterpenoid glycosides from Euphorbia fischeriana” (J Nat Prod, 2011).
